Results taken from the RNAGym collection of RNA variant scans (doi:10.1038/s41586-018-0170-7).

B1: tRNA (parent)
chain: GUUCCGUUGGCGUAAUGGUAACGCGUCUCCCUCCUAAGGAGAAGACUGCGGGUUCGAGUCCCGUACGGAACG

Variants of: B1
Test: yeast fitness, log relative to wild type (ln ratio); higher = fitter; tRNA-Arg(CCU), competitive growth, 37 C, 1 M NaCl
How it was run: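 Two independent transformations put a combinatorial tRNA-Arg(CCU) variant library on a HIS3 centromeric plasmid into BY4742 lacking the chromosomal gene. Pools were grown in SC-HIS at 30 °C for 4 generations, then in SC-HIS 1M NaCl at 37 °C for ~6.5 generations (~26.5 h), with three outputs taken per input. Fitness compares a genotype's generations with the wild type's as a natural log ratio. Those generations are OD-scaled log2 output/input frequencies, inverse-variance weighted across replicates, from 125 bp paired-end Illumina counts.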
With U2C G6U A43C A69G A70G C71U the “yeast fitness (ln)” value was -0.13.
In the case of U2C G6A A43C C66A A69G A70G C71U, the “yeast fitness (ln)” value is reported as -0.218.
In the case of A43C C66A A70G, the “yeast fitness (ln)” value is reported as -0.0269.
In the case of U2C C66A C71U, the “yeast fitness (ln)” value is reported as -0.0382.
For U2G G6U C46U C66A A69G A70U, the “yeast fitness (ln)” value was 0.00778.
In the case of G6A A43C A69G A70G, the “yeast fitness (ln)” value is reported as -0.26.
With C27U C66U A69G the “yeast fitness (ln)” value was -0.241.
With G6U A43C C66A A69G A70G C71U the “yeast fitness (ln)” value was -0.299.
For G1A U2G G6A C46U C66U A69G C71U, the “yeast fitness (ln)” value was -0.253.
For G1A G6U C27U A43C C46U C66A A69G A70G, the “yeast fitness (ln)” value was -0.432.
For G1A U2C C27U C46U C71U, the “yeast fitness (ln)” value was -0.147.
With G1A U2G G6U A43C C46U C71U the “yeast fitness (ln)” value was -0.335.
In the case of U2C G6A C27U A43C C46U A70G C71U, the “yeast fitness (ln)” value is reported as -0.0979.
With G1A G6A A43C C46U C66U A70G the “yeast fitness (ln)” value was -0.194.
In the case of U2G G6U C27U A43C C46U C66U A70G, the “yeast fitness (ln)” value is reported as -0.311.
For G1A C27U A43C C46U A69G A70U C71U, the “yeast fitness (ln)” value was -0.366.
In the case of G1A U2C G6U A69G A70G C71U, the “yeast fitness (ln)” value is reported as -0.367.
With U2G G6A C66A A69G A70G C71U the “yeast fitness (ln)” value was -0.213.
With U2G C27U A43C C46U C66A A69G A70G C71U the “yeast fitness (ln)” value was -0.183.
In the case of G1A U2G G6U A43C C46U C66U A69G A70G C71U, the “yeast fitness (ln)” value is reported as -0.371.
With G1A U2C G6U C46U A69G C71U the “yeast fitness (ln)” value was -0.0722.
With G6A C46U C66U A70G C71U the “yeast fitness (ln)” value was -0.229.
With G1A G6A C27U A43C C46U A69G A70U the “yeast fitness (ln)” value was -0.259.
With U2G G6U C27U A43C C46U C66U A69G A70G C71U the “yeast fitness (ln)” value was -0.369.
In the case of G1A U2G G6A C27U C46U C66U A69G C71U, the “yeast fitness (ln)” value is reported as -0.332.
With U2G G6A A70U the “yeast fitness (ln)” value was -0.0249.
In the case of G1A U2G G6U C27U A43C C66A A70U, the “yeast fitness (ln)” value is reported as -0.212.
In the case of G1A U2G G6U C27U A69G A70G, the “yeast fitness (ln)” value is reported as -0.376.
With U2G C27U C46U A70G C71U the “yeast fitness (ln)” value was -0.216.
With G1A G6A A43C C71U the “yeast fitness (ln)” value was -0.257.
For G1A A43C C46U C66U A69G A70U, the “yeast fitness (ln)” value was -0.259.
In the case of C27U A43C C46U C66A A70G, the “yeast fitness (ln)” value is reported as -0.0609.
For U2G G6U A43C C66U A69G A70G, the “yeast fitness (ln)” value was -0.323.
For G1A U2G G6U C27U A43C C46U C66A A69G A70U C71U, the “yeast fitness (ln)” value was -0.431.
For G1A G6A C27U A43C A70G, the “yeast fitness (ln)” value was -0.21.
In the case of U2C A43C A69G A70U, the “yeast fitness (ln)” value is reported as -0.235.
With G1A G6U A43C C46U C66A A69G A70U the “yeast fitness (ln)” value was -0.474.
In the case of G1A U2C G6U C27U C46U C71U, the “yeast fitness (ln)” value is reported as -0.0687.
With U2C G6U A43C C46U C66U A69G C71U the “yeast fitness (ln)” value was -0.347.
With G1A U2G A43C C66A A69G A70G C71U the “yeast fitness (ln)” value was -0.329.
With G1A A43C C46U C66U A70U the “yeast fitness (ln)” value was -0.124.
For G1A G6U C27U A43C C46U C66U A70U C71U, the “yeast fitness (ln)” value was -0.471.
With G1A G6A A43C C46U the “yeast fitness (ln)” value was -0.0957.
In the case of C27U A69G A70U, the “yeast fitness (ln)” value is reported as -0.206.
With G1A U2G G6U C27U C66A A69G A70G C71U the “yeast fitness (ln)” value was -0.408.
In the case of G1A U2G G6A C66U A70U C71U, the “yeast fitness (ln)” value is reported as -0.0116.
For G1A U2C G6A C27U C46U C66U A69G A70U C71U, the “yeast fitness (ln)” value was -0.327.
In the case of U2C G6U C27U A70G, the “yeast fitness (ln)” value is reported as -0.185.
In the case of G1A G6U C46U C66A A69G A70G C71U, the “yeast fitness (ln)” value is reported as -0.162.
For U2G C46U A69G A70U, the “yeast fitness (ln)” value was 0.00211.
For U2G G6U C46U C66A A70G, the “yeast fitness (ln)” value was -0.0357.
With U2C C27U C46U C66U A70G the “yeast fitness (ln)” value was -0.04.
With G1A U2C G6A C66U the “yeast fitness (ln)” value was -0.121.
In the case of U2C G6U C66A A69G A70G C71U, the “yeast fitness (ln)” value is reported as -0.00896.
With C27U A43C C46U C66A A69G A70U C71U the “yeast fitness (ln)” value was -0.366.
In the case of G1A A43C C66U A69G A70U, the “yeast fitness (ln)” value is reported as -0.373.
In the case of U2G G6A C27U C46U A70U, the “yeast fitness (ln)” value is reported as -0.106.
In the case of G1A G6U A43C C66A A70G, the “yeast fitness (ln)” value is reported as -0.135.
In the case of U2C G6A A43C C66U C71U, the “yeast fitness (ln)” value is reported as -0.115.
In the case of U2G G6A C27U A70U C71U, the “yeast fitness (ln)” value is reported as -0.144.
In the case of U2G A69G A70G, the “yeast fitness (ln)” value is reported as -0.147.
In the case of G1A G6A A43C A69G A70U C71U, the “yeast fitness (ln)” value is reported as -0.503.
With G1A U2G C27U A43C C46U C66U the “yeast fitness (ln)” value was -0.231.
For U2C C27U A43C A70G C71U, the “yeast fitness (ln)” value was -0.0236.
In the case of G1A U2G C27U A70G C71U, the “yeast fitness (ln)” value is reported as -0.371.
For G1A U2G G6U A43C C66A A70U, the “yeast fitness (ln)” value was -0.282.
For G1A G6A C27U A43C C66A A69G A70G C71U, the “yeast fitness (ln)” value was -0.299.
In the case of U2G G6A A43C C46U C66U, the “yeast fitness (ln)” value is reported as -0.147.
With U2C G6A C27U A43C C46U C66A C71U the “yeast fitness (ln)” value was -0.216.
In the case of G6U C66A A69G A70U C71U, the “yeast fitness (ln)” value is reported as -0.408.
In the case of G1A G6U C27U C46U C66A A69G C71U, the “yeast fitness (ln)” value is reported as -0.187.
For U2G G6A A43C C46U C66A A69G A70U, the “yeast fitness (ln)” value was -0.0569.
In the case of G1A C27U A43C C46U C66U, the “yeast fitness (ln)” value is reported as -0.199.
For U2G G6A C27U C66A A70U, the “yeast fitness (ln)” value was -0.126.
For U2C G6U C27U A43C A70U C71U, the “yeast fitness (ln)” value was -0.253.
In the case of U2C C46U A70U, the “yeast fitness (ln)” value is reported as 0.0104.
In the case of U2C G6A C27U A43C C46U C66U A69G A70U, the “yeast fitness (ln)” value is reported as -0.173.
In the case of U2G G6U C27U C46U C71U, the “yeast fitness (ln)” value is reported as -0.199.
With G1A U2G G6U A43C C46U C66A the “yeast fitness (ln)” value was -0.364.
With G1A G6A C66U A69G A70U C71U the “yeast fitness (ln)” value was -0.266.
For G1A U2C C27U A43C C46U C66U A70G C71U, the “yeast fitness (ln)” value was -0.4.
With U2C G6A C66U the “yeast fitness (ln)” value was 0.00772.
For U2G G6A C27U A43C C46U A69G C71U, the “yeast fitness (ln)” value was -0.22.
For G1A A43C C46U C66U A70U C71U, the “yeast fitness (ln)” value was -0.323.
